Source: publication PMC2814311 (Journal of biological inorganic chemistry : JBIC : a …, 2009)

Key:
[1] = tested on: breast cancer DCIS cells; assay: Cell proliferation assay; format: cell-based, human; settings: for toxicity of compound alone: DCIS cells, compound without copper, 24 h, MTT
Method in brief: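 DCIS human breast cancer cells were kept in DMEM/F12 with 5% horse serum, bicarbonate, 10 mM HEPES and antibiotics at 37 °C, 5% CO2. They were grown to 70–80% confluency, then given test compound alone or premixed with CuCl2 at various concentrations for 24 h at 37 °C. Medium was removed before the MTT read-out. Viability is expressed as percent of DMSO-treated cells (mean±SD, n=4).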

[2] = Cu-ligand binding by UV-vis titration; format: physicochemical; settings: UV-vis titration with CuCl2 in methanol; 0.1 mM compound
[3] = Parallel artificial membrane permeability assay; format: in vitro ADME; settings: PAMPA
Method in brief: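 Test compound was supplied as a 10 mM DMSO stock and diluted 200-fold in pH 7.4 buffer. It was placed in the donor wells under an artificial lipid membrane filter plate holding pH 7.4 acceptor sink buffer. Plates were incubated 0.5 h at room temperature, with each well magnetically stirred. Donor and acceptor concentrations were measured by UV plate spectrometry in an automated workflow.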

[4] = tested on: MCF10dcis.com (DCIS) cells; assay: Copper accumulation in breast cancer cells measured by ICP-OES; format: cell-based, human; settings: for difference in ability to accumulate cellular copper versus inactive analogs: 10 μM CuCl2 mixtures, 1 h (8-OHQ vs 2, 3) or 8 hrs (CQ vs 5, 6); for increase of intracellular copper level: compound-copper mixture
[5] = Caco-2 permeability assay; format: in vitro ADME; settings: human; for efflux ratio at 2 h, 50 μmol/L: Caco-2, pH 7.4; for Papp at 2 h, 50 μmol/L: 2 hrs at 37°C
Method in brief: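 Caco-2 cells were grown in MEM with 20% FBS at 37 °C and 5% CO2. They were seeded on transwell inserts at 0.165×10^5 cells/insert and cultured 21 days in 10% FBS MEM, with monolayer integrity checked by TEER. Monolayers were washed in HBSS/HEPES (10 mM, pH 7.4). Test compound (50 μmol/L) was added apically or basolaterally and incubated 2 h at 37 °C. The receiver side was quantified by UPLC/MS. Papp = dQ/dt×1/AC0, and efflux ratio = B→A/A→B.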

[6] = Caco-2, pH 7.4, CaCo2 Papp A/B, apical to basolateral
[7] = Caco-2, pH 7.4, Caco2 Papp B/A, basolateral to apical

For Oc1cccc2cccnc12 [Compound 1, 8-hydroxyquinoline, reference compound], the “toxicity of compound alone” value [1] was “some toxicity”, the “toxicity of compound alone” value ([1]; listed as 8-OHQ) was “much less or no toxicity” and the “formation of copper complex” value [2] was “bind to copper and form complexes”. The Papp at 0.5 hr, 50 µM [3] was 21.3 ± 1.6 ×10⁻⁶ cm/s, the “difference in ability to accumulate cellular copper versus inactive analogs” value [4] was “at least 100 fold” and the “increase of intracellular copper level” value [4] was 135 fold. It also gave an efflux ratio at 2 h, 50 μmol/L [5] of 0.8, a Papp at 2 h, 50 μmol/L [5, 6] of 38 ± 14.8 ×10⁻⁶ cm/s and a Papp at 2 h, 50 μmol/L [5, 7] of 29 ± 1.1 ×10⁻⁶ cm/s.
With COc1cccc2cccnc12 [Compound 2, 8-methoxyquinoline] the “formation of copper complex” value [2] was “could not form complexes with copper”, the Papp at 0.5 hr, 50 µM [3] was 68.2 ± 10.9 ×10⁻⁶ cm/s and the “increase of intracellular copper level” value [4] was “did not change the accumulation of intracellular copper”. The efflux ratio at 2 h, 50 μmol/L [5] was 0.6, the Papp at 2 h, 50 μmol/L [5, 6] was 48.3 ± 2.6 ×10⁻⁶ cm/s and the Papp at 2 h, 50 μmol/L [5, 7] was 29.9 ± 0.7 ×10⁻⁶ cm/s.
In the case of CCOc1cccc2cccnc12 [Compound 3, 8-ethoxyquinoline], the “formation of copper complex” value [2] is reported as “could not form complexes with copper”, the Papp at 0.5 hr, 50 µM [3] is reported as 72.6 ± 24.8 ×10⁻⁶ cm/s and the “increase of intracellular copper level” value [4] is reported as “did not change the accumulation of intracellular copper”. The efflux ratio at 2 h, 50 μmol/L [5] was 0.5, the Papp at 2 h, 50 μmol/L [5, 6] was 20.7 ± 14.6 ×10⁻⁶ cm/s and the Papp at 2 h, 50 μmol/L [5, 7] was 9.4 ± 2.5 ×10⁻⁶ cm/s.
In the case of Oc1c(I)cc(Cl)c2cccnc12 [Compound 4, 5-chloro-7-iodo-8-hydroxyquinoline, reference compound], the “toxicity of compound alone” value [1] is reported as “some toxicity”, the “toxicity of compound alone” value ([1]; listed as CQ) is reported as “much less or no toxicity” and the “formation of copper complex” value [2] is reported as “bind to copper and form complexes”. The Papp at 0.5 hr, 50 µM [3] was 33.4 ± 3.1 ×10⁻⁶ cm/s, the “difference in ability to accumulate cellular copper versus inactive analogs” value [4] was 40–50 fold and the efflux ratio at 2 h, 50 μmol/L [5] was 0.7. For the same compound, the Papp at 2 h, 50 μmol/L [5, 6] was 47.3 ± 6.1 ×10⁻⁶ cm/s and the Papp at 2 h, 50 μmol/L [5, 7] was 31.5 ± 2.2 ×10⁻⁶ cm/s.
For COc1c(I)cc(Cl)c2cccnc12 [Compound 5, 5-chloro-7-iodo-8-methoxyquinoline], the “formation of copper complex” value [2] was “could not form complexes with copper”, the Papp at 0.5 hr, 50 µM [3] was 77.9 ± 5.4 ×10⁻⁶ cm/s and the “increase of intracellular copper level” value [4] was “did not change the accumulation of intracellular copper”. The efflux ratio at 2 h, 50 μmol/L [5] was 0.6, the Papp at 2 h, 50 μmol/L [5, 6] was 21.5 ± 3.1 ×10⁻⁶ cm/s and the Papp at 2 h, 50 μmol/L [5, 7] was 12.5 ± 1.6 ×10⁻⁶ cm/s.
With COc1ccc(Cl)c2cccnc12 [Compound 6, 5-chloro-8-methoxyquinoline] the “formation of copper complex” value [2] was “could not form complexes with copper”, the Papp at 0.5 hr, 50 µM [3] was 30.8 ± 4.9 ×10⁻⁶ cm/s and the “increase of intracellular copper level” value [4] was “did not change the accumulation of intracellular copper”. It also gave an efflux ratio at 2 h, 50 μmol/L [5] of 0.7, a Papp at 2 h, 50 μmol/L [5, 6] of 60.4 ± 2.4 ×10⁻⁶ cm/s and a Papp at 2 h, 50 μmol/L [5, 7] of 41.3 ± 2.7 ×10⁻⁶ cm/s.
With [Cu+2].[O-]c1cccc2cccnc12.[O-]c1cccc2cccnc12 [Cu [8-OHQ]2] the “anti-proliferative effect of synthesized copper complex” value ([1]; unpublished work of the authors) was “comparable to their copper mixtures”.
